SMILES strings stand for the structures. Active and inactive are the calls of the source. The calls are words filed in the database; no cut-off is given here. Some results are limits rather than exact numbers.

Test [1] addresses T1, Proto-oncogene tyrosine-protein kinase ROS (Homo sapiens, UniProt P08922). The test can be described thus: Binding affinity to recombinant human ROS1 assessed as inhibition constant in presence of ATP by microfluidic mobility shift assay.
For test [2], the system named is Proto-oncogene tyrosine-protein kinase ROS (Homo sapiens), P08922 [L2026M]. The test is described as follows: Inhibition of recombinant human ROS1 L2026M mutant in presence of ATP by microfluidic mobility shift assay. The following applies: dose 0.001-1000 nM.
Proto-oncogene tyrosine-protein kinase ROS (Homo sapiens), P08922 [L2026M], sequence (P08922 whole entry L2026M): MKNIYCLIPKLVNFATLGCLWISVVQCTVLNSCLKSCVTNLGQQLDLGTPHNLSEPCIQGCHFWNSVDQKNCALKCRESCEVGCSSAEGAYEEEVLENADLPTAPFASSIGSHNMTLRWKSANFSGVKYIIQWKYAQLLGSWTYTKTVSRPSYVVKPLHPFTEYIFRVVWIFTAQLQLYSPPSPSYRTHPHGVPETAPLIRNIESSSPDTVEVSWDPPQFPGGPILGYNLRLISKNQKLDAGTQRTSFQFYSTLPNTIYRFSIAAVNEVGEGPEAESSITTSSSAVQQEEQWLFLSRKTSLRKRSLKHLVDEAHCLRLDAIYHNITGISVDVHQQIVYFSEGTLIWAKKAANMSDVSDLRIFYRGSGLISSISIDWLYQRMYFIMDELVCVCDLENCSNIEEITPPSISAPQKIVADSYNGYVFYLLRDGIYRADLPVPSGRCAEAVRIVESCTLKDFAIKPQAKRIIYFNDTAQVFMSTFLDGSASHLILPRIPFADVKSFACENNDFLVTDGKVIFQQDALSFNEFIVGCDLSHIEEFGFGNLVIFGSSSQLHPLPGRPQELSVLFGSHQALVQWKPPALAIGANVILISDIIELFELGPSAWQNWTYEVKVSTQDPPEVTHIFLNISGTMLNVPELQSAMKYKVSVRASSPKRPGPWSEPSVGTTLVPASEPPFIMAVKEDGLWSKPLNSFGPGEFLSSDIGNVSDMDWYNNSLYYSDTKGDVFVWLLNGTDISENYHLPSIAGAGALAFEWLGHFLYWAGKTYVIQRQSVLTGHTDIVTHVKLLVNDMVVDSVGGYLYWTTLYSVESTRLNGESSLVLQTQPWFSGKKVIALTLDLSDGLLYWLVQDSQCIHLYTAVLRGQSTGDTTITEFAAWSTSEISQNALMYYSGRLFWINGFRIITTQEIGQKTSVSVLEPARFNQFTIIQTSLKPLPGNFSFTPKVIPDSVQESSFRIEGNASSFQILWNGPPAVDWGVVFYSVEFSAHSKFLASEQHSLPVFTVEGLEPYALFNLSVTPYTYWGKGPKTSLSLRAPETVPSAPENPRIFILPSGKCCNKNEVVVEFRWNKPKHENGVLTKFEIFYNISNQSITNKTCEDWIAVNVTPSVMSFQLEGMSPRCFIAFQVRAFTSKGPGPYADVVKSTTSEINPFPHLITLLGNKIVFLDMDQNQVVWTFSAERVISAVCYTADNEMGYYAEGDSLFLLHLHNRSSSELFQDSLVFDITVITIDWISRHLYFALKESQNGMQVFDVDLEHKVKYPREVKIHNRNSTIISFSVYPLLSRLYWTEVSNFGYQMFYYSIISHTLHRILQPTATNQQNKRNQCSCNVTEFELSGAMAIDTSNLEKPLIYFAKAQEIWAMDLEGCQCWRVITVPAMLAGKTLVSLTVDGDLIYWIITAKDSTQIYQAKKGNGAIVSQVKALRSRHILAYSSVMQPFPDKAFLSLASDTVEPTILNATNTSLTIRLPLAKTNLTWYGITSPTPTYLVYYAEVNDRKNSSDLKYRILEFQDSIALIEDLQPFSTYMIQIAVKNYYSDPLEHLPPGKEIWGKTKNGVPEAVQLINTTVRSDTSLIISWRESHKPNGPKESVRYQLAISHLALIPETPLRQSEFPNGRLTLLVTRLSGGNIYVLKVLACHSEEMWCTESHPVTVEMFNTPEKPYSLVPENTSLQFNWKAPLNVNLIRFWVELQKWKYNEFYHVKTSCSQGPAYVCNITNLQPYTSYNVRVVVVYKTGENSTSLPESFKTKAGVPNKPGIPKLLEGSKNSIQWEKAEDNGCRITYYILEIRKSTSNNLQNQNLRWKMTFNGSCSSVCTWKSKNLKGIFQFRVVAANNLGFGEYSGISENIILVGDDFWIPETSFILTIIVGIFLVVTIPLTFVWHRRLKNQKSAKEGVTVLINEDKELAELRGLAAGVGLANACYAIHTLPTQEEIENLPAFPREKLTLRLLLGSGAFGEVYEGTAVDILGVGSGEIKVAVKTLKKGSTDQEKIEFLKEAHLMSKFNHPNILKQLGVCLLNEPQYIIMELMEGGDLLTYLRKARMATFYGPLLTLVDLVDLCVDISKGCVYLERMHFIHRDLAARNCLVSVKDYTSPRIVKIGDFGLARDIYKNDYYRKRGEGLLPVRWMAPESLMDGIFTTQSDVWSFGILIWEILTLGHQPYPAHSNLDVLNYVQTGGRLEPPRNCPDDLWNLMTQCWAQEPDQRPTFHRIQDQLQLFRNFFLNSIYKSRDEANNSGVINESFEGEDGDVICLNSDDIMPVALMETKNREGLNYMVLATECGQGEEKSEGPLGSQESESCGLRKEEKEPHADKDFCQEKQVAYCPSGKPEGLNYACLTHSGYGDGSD
Test [3] addresses T1, Proto-oncogene tyrosine-protein kinase ROS. The test can be described thus: Inhibition of recombinant human ROS1 in presence of ATP by microfluidic mobility shift assay. The following applies: dose 0.001-1000 nM.
Test [4] relates to Proto-oncogene tyrosine-protein kinase ROS (Homo sapiens), P08922 [G2032R]. The test is described as follows: Inhibition of recombinant human ROS1 G2032R mutant in presence of ATP by microfluidic mobility shift assay. The following applies: dose 0.001-1000 nM.
Proto-oncogene tyrosine-protein kinase ROS (Homo sapiens), P08922 [G2032R], sequence (P08922 whole entry G2032R, the tested form may be a part): as the sequence (P08922 whole entry L2026M) above, with M2026L, G2032R counted along it
The target of a further test is SLC34A2-ROS1 (Homo sapiens, UniProt P08922). The test can be described thus: Inhibition of SLC34A2-ROS1 fusion protein expressed in human HCC78 cells assessed as inhibition of phosphorylated ROS1 incubated for 1 hr by ELISA analysis. The format is cell-based.
The target of test [5] is T2, H-2 class II histocompatibility antigen gamma chain/Proto-oncogene tyrosine-protein kinase ROS (Mus musculus, UniProt Q78DX7). The test can be described thus: Inhibition of CD74-ROS1 expressed in mouse BaF3 cells assessed as inhibition of phosphorylated ROS1 incubated for 1 hr by ELISA analysis. The format is cell-based. The method in brief:
(§1)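 Cells seeded in growth medium with 0.5% serum and incubated overnight; compounds diluted in serum-free medium, added for 1 h, then medium aspirated. Lysates assayed for phospho-ROS1 (Tyr2274) by sandwich ELISA. IC50 from four-parameter concentration-response curve fit. Engineered lines made by retroviral transduction (pMSCV) with puromycin or hygromycin selection for 5 d.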
A general note: An ELISA detects its analyte on a solid surface through an enzyme-linked reagent.

A short description of test [6]: Inhibition of CD74-ROS1 G2032R mutant expressed in mouse BaF3 cells assessed as inhibition of phosphorylated ROS1 incubated for 1 hr by ELISA analysis. The format is cell-based. The following applies: BaF3, 1 h. The method in brief:
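BaF3 cells retrovirally engineered to express CD74-ROS1 G2032R, seeded in growth medium with 0.5% serum overnight. Compounds diluted in serum-free medium, added for 1 h, then aspirated. Lysates assayed for phospho-ROS1 (Tyr2274) by sandwich ELISA; IC50 from four-parameter concentration-response curve fit.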

A short description of test [7]: Inhibition of CD74-ROS1 L2026M mutant expressed in mouse BaF3 cells assessed as inhibition of phosphorylated ROS1 incubated for 1 hr by ELISA analysis. The class given is cell-based. The following applies: BaF3, 1 h.
In test [8] the target is T2, H-2 class II histocompatibility antigen gamma chain/Proto-oncogene tyrosine-protein kinase ROS. The test is described as follows: Inhibition of CD74-ROS1 expressed in mouse NIH3T3 cells assessed as inhibition of phosphorylated ROS1 incubated for 1 hr by ELISA analysis. The format is cell-based. A digest of the protocol: as §1
The target in test [9] is T3, Golgi-associated PDZ and coiled-coil motif-containing protein/Proto-oncogene tyrosine-protein kinase ROS (Mus musculus, UniProt Q78DX7). The test can be described thus: Inhibition of FIG-ROS1 short isoform fusion protein expressed in mouse NIH3T3 cells assessed as inhibition of phosphorylated ROS1 incubated for 1 hr by ELISA analysis. The format is cell-based. A digest of the protocol: as §1
T3 sequence (Q78DX7 whole entry, other chains not shown, the tested form may be a part, canonical isoform): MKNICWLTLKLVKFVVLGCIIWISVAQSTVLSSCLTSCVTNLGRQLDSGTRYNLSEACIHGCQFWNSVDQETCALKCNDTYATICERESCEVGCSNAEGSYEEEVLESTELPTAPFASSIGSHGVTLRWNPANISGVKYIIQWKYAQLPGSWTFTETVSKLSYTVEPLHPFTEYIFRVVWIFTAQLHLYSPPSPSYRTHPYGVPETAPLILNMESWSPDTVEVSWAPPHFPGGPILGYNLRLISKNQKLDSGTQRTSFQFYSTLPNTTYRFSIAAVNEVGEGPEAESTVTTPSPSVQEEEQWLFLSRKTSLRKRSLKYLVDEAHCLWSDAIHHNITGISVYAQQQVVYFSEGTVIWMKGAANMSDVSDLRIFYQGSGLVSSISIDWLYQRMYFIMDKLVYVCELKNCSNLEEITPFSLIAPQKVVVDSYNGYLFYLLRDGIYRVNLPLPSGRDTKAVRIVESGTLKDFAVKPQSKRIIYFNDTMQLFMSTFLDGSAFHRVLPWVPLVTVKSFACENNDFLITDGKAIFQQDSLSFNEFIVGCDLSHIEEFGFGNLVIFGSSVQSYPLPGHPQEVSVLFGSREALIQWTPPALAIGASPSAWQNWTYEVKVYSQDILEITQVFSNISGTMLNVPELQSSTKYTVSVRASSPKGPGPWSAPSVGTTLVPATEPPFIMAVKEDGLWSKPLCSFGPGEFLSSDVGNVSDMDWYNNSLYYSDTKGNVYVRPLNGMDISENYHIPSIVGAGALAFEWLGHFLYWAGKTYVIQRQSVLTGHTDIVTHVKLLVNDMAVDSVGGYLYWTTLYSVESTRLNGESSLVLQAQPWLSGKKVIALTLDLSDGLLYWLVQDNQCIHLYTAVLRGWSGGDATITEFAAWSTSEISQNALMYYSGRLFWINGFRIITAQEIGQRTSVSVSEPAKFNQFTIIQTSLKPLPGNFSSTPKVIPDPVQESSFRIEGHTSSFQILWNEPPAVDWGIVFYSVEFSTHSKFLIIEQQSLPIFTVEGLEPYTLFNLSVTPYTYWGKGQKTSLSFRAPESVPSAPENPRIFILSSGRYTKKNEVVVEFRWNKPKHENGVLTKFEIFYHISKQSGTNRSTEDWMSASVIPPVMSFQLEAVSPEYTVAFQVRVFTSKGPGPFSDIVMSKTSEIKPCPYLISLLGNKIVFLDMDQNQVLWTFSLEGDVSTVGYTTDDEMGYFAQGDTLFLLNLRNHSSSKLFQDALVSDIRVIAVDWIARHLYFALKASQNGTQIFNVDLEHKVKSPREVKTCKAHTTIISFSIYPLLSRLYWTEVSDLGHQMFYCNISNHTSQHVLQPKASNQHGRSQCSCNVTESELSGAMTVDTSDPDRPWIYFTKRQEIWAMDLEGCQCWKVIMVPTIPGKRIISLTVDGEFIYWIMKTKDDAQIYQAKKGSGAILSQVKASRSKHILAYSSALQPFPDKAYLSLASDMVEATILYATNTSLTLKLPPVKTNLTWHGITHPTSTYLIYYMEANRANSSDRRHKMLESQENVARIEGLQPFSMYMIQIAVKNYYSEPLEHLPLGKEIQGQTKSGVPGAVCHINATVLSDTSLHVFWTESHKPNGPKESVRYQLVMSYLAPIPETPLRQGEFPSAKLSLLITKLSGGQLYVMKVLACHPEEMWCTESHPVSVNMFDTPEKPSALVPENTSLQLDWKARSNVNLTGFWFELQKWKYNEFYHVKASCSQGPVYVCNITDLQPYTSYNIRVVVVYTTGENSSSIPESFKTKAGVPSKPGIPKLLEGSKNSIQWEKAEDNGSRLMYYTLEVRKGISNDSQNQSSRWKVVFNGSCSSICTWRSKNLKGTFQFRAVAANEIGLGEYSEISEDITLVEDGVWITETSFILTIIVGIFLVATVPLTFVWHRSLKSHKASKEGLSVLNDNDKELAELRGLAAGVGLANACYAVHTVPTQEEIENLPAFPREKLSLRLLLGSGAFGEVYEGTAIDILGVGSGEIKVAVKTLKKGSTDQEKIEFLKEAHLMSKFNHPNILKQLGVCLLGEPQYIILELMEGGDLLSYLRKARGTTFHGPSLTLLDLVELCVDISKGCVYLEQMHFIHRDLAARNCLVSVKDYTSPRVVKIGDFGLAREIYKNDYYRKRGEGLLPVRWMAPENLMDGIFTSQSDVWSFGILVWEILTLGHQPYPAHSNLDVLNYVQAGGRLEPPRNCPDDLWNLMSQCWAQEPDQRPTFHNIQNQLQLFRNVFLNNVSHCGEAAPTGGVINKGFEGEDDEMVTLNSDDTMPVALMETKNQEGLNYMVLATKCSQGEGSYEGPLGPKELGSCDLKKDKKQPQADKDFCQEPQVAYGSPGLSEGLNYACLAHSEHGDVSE

Test [10] concerns the target T3, Golgi-associated PDZ and coiled-coil motif-containing protein/Proto-oncogene tyrosine-protein kinase ROS. The test can be described thus: Inhibition of FIG-ROS1 long isoform fusion protein expressed in mouse NIH3T3 cells assessed as inhibition of phosphorylated ROS1 incubated for 1 hr by ELISA analysis. The class given is cell-based. A digest of the protocol:
as §1

Test [11] concerns HCC78. The test is described as follows: Antiproliferative activity against human HCC78 cells harboring SLC34A2-ROS1 fusion protein assessed as reduction in cell viability incubated for 72 hrs by CellTiter-Glo assay. The class given is functional, cell-based. The following applies: HCC78, 72 h. A digest of the protocol:
(§2)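 HCC78 NSCLC cells seeded in growth medium with 10% FBS, cultured overnight at 37 °C, then exposed to serial compound dilutions for 72 h at 37 °C. Relative cell number read by CellTiter-Glo luminescence; IC50 from four-parameter concentration-response curve fit.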
For orientation: In ATP-based viability assays light output follows the ATP content of the culture.

Test [12] relates to BaF3. The test is described as follows: Antiproliferative activity against mouse BaF3 cells harboring CD74-ROS1 G2032R mutant assessed as reduction in cell viability incubated for 72 hrs by CellTiter-Glo assay. The format is functional, cell-based. The following applies: BaF3, 72 h. A digest of the protocol: (§3)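 BaF3 cells engineered by pMSCV retroviral transduction (puromycin or hygromycin selection, 5 d, pooled populations) with CD74-ROS1 fusion variants. Seeded in growth medium with 10% FBS overnight at 37 °C, then serial compound dilutions for 72 h at 37 °C. CellTiter-Glo for relative cell number; IC50 by four-parameter curve fit.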

For test [13], the system named is BaF3. The test can be described thus: Antiproliferative activity against mouse BaF3 cells harboring CD74-ROS1 L2026M mutant assessed as reduction in cell viability incubated for 72 hrs by CellTiter-Glo assay. The format is functional, cell-based. The following applies: BaF3, 72 h. The method in brief:
as §3

Test [14] deals with Proto-oncogene tyrosine-protein kinase ROS (Homo sapiens, UniProt P08922, L2026M). The test is described as follows: Binding affinity to recombinant human ROS1 L2026M mutant assessed as inhibition constant in presence of ATP by microfluidic mobility shift assay.
Test [15] relates to Proto-oncogene tyrosine-protein kinase ROS (Homo sapiens), P08922 [G2032R]. The test can be described thus: Binding affinity to recombinant human ROS1 G2032R mutant assessed as inhibition constant in presence of ATP by microfluidic mobility shift assay.
Test [16] relates to HCC78. The test can be described thus: Antiproliferative activity against human HCC78 cells assessed as reduction in cell viability incubated for 72 hrs by CellTiter-Glo assay. The class given is functional, cell-based. The following applies: HCC78, 72 h. A digest of the protocol:
as §2

For test [17], the system named is BaF3. The test can be described thus: cells. The following applies: Mus musculus, BaF3, 72 h.

T2 sequence (Q78DX7 whole entry): as the sequence (Q78DX7 whole entry, other chains not shown, the tested form may be a part, canonical isoform) above
T2 sequence (P04441 whole entry, further chain): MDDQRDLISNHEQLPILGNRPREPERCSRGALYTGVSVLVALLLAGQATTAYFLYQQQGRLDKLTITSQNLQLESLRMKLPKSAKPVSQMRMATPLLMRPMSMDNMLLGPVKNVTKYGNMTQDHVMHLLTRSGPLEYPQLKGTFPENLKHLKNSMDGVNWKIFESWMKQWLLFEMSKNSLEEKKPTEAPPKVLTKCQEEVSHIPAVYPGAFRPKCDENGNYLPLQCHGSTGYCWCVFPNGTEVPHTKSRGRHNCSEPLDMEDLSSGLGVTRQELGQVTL
T1 sequence (P08922 whole entry): as the sequence (P08922 whole entry L2026M) above, with M2026L counted along it

Broadly, the Ki is the dissociation constant of the complex between target and ligand, obtained from inhibition or displacement. For orientation: IC50 means the concentration at which inhibition is half-maximal. Regarding `CCc1cc2c(cc1N1CCC(N3CCOCC3)CC1)C(C)(C)c1[nH]c3cc(C#N)ccc3c1C2=O` [ALECTINIB], the values for the Ki in [1] and in test [14] were 2400 nM and 2000 nM, respectively. For the same compound, the inhibition result in test [2] and in test [3] was “Dose-Dependent Effect” throughout. Also, the inhibition entry in [4] was “inactive”. In addition, the IC50 at SLC34A2-ROS1 is over 1000 nM; in test [5], over 10000 nM; in test [6], over 10000 nM; in test [7], over 10000 nM; in [8], over 5000 nM; in [9] it was over 5000 nM. Besides, the IC50 in test [10] was over 5000 nM; with HCC78 [11] it was over 10000 nM; in the test on BaF3 [12], over 2000 nM; in the test on BaF3 [13], over 2000 nM; in the test with HCC78 [16], over 1000 nM; in the test with BaF3 [17] it was over 2000 nM. The Kis in test [15] is over 3000 nM.
As for `COc1cc2nccc(Oc3ccc(NC(=O)C4(C(=O)Nc5ccc(F)cc5)CC4)cc3)c2cc1OC` [CABOZANTINIB], the IC50 in [5] came to 1.5 nM; in [6] it was 6.4 nM; in test [7] it was 1.4 nM; in the test on BaF3 [12], 1.3 nM; in the test on BaF3 [13], 1.1 nM; with BaF3 [17], 2.3 nM.
Regarding `Cc1cc(Nc2ncc(Cl)c(Nc3ccccc3S(=O)(=O)C(C)C)n2)c(OC(C)C)cc1C1CCNCC1` [CERITINIB], the inhibition result in test [2], in [3] and in test [4] was “Dose-Dependent Effect” in each case. The IC50 is 71 nM in test [5]; over 2000 nM in [6]; 70 nM in [7]; 341 nM in test [8]; 488 nM in [9]; 304 nM in test [10]. Besides, the IC50 is 506 nM in the test with HCC78 [11]; over 2000 nM in the test on BaF3 [12]; 60 nM in the test with BaF3 [13]; 226 nM with HCC78 [16]; 44 nM with BaF3 [17].
Consider `C[C@@H](Oc1cc(-c2cnn(C3CCNCC3)c2)cnc1N)c1c(Cl)ccc(F)c1Cl` [CRIZOTINIB], for which the inhibition result in [2], in test [3] and in test [4] was “Dose-Dependent Effect” throughout. Moreover, the IC50 was 3.9 nM in test [5]; over 5000 nM in test [6]; 11 nM in [8]; 60 nM in test [9]; 41 nM in test [10]; 21 nM in the test on HCC78 [11]. For the same compound, the IC50 is over 2000 nM in the test on BaF3 [12], 259 nM in the test with BaF3 [13], 47 nM in the test on HCC78 [16] and 18 nM in the test with BaF3 [17].
Consider `COc1cc2c(Oc3ccc(NC(=O)C4(C(=O)Nc5ccc(F)cc5)CC4)cc3F)ccnc2cc1OCCCN1CCOCC1` [FORETINIB], for which the inhibition entry in test [2], in [3] and in test [4] was “Dose-Dependent Effect” in each case. Further, the IC50 in test [5] turned out to be 3.8 nM; in test [6], 88 nM; in test [8] it was 5.47 nM; in [9], 6.1 nM; in [10], 5.6 nM; in the test with HCC78 [11], 19 nM. Also, the IC50 in the test on BaF3 [12] stood at 69 nM; in the test with BaF3 [13], 8.6 nM; in the test on HCC78 [16], 21 nM; in the test on BaF3 [17] it was 11 nM.
